Source: ChEMBL document CHEMBL4715780, “Biological evaluation of tetracationic compounds based on two 1,4-diazabicyclo[2.2.2]octane moieties connected by different linkers” (Bioorg Med Chem, 2016)

Key:
[1] = system: Enterococcus faecalis; test: Antibacterial activity against Enterococcus faecalis ATCC 51299 assessed as bacterial growth inhibition by CLSI protocol based serial microdilution method; assay type: functional
[2] = system: Pseudomonas aeruginosa; test: Antibacterial activity against Pseudomonas aeruginosa ATCC 9027 assessed as bacterial growth inhibition by CLSI protocol based serial microdilution method; assay type: functional
[3] = system: Salmonella typhimurium; test: Antibacterial activity against Salmonella enterica ATCC 14028 assessed as concentration required to inhibit visible growth by CLSI protocol based serial microdilution method; assay type: functional, Salmonella enterica subsp. enterica serovar Typhimurium
[4] = system: Proteus vulgaris; test: Antibacterial activity against Proteus vulgaris ATCC 6380 assessed as bacterial growth inhibition by CLSI protocol based serial microdilution method; assay type: functional
[5] = system: Candida albicans; test: Antifungal activity against Candida albicans CEMTC 34 assessed as concentration required to inhibit visible growth by CLSI protocol based serial microdilution method; assay type: functional
Outline: (§1)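 Candida albicans grown in Sabouraud dextrose broth with two-fold serial compound dilutions from water stocks; final inoculum about 5 × 10⁵ CFU/mL. Incubated at 37 °C with orbital shaking (580 rpm). MIC is the lowest concentration preventing growth, by absorbance at 595 nm. MFC is the lowest concentration with no visible growth. Duplicates in two separate experiments.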

[6] = system: Candida albicans; test: Antifungal activity against Candida albicans CEMTC 34 assessed as fungal growth inhibition by CLSI protocol based serial microdilution method; assay type: functional; outline: as §1
[7] = system: Staphylococcus aureus; test: Antibacterial activity against methicillin-resistant Staphylococcus aureus CEMTC 675 assessed as bacterial growth inhibition by CLSI protocol based serial microdilution method; assay type: functional
[8] = system: Staphylococcus aureus; test: Antibacterial activity against methicillin-resistant Staphylococcus aureus CEMTC 707 assessed as bacterial growth inhibition by CLSI protocol based serial microdilution method; assay type: functional
[9] = system: Staphylococcus aureus; test: Antibacterial activity against methicillin-resistant Staphylococcus aureus CEMTC 1695 assessed as bacterial growth inhibition by CLSI protocol based serial microdilution method; assay type: functional
[10] = system: Staphylococcus aureus; test: Antibacterial activity against methicillin-resistant Staphylococcus aureus CEMTC 1732 assessed as concentration required to inhibit visible growth by CLSI protocol based serial microdilution method; assay type: functional
[11] = system: Pseudomonas aeruginosa; test: Bactericidal activity against Pseudomonas aeruginosa ATCC 9027 assessed as colony forming unit at 10 ug/ml measured at 6 hrs by time kill assay (reference value: 10^8 CFU/ml); assay type: functional; settings: dose 10 µg/ml
Outline: (§2)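 Overnight Pseudomonas aeruginosa culture adjusted in Mueller–Hinton broth to about 2.5 × 10⁵ CFU/mL. Compound added at 2.5, 5 or 10 µg/mL, then incubated at 37 °C with shaking (580 rpm) for 22 h. Viable colonies counted on plates at 2, 4, 6, 8 and 22 h. Quantification limit 100 CFU/mL; triplicate.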

[12] = system: Pseudomonas aeruginosa; test: Bactericidal activity against Pseudomonas aeruginosa ATCC 9027 assessed as colony forming unit at 5 ug/ml measured at 8 hrs by time kill assay (reference value: 2.7 x 10^8 CFU/ml); assay type: functional; settings: dose 5 µg/ml; outline: as §2
[13] = system: Pseudomonas aeruginosa; test: Bactericidal activity against Pseudomonas aeruginosa ATCC 9027 assessed as colony forming unit at 2.5 ug/ml measured at 6 hrs by time kill assay (reference value: 10^8 CFU/ml); assay type: functional; settings: dose 2.5 µg/ml; outline: as §2
[14] = system: Pseudomonas aeruginosa; test: Bactericidal activity against Pseudomonas aeruginosa ATCC 9027 assessed as colony forming unit at 2.5 ug/ml measured at 22 hrs by time kill assay (reference value: 1.7 x 10^9 CFU/ml); assay type: functional; settings: dose 2.5 µg/ml; outline: as §2
[15] = system: Pseudomonas aeruginosa; test: Bactericidal activity against Pseudomonas aeruginosa ATCC 9027 assessed as reduction in colony forming unit at 10 ug/ml measured at 8 hrs by time kill assay relative to control; assay type: functional; set-up: scale not given: the % may be the effect or the level left; settings: dose 10 µg/ml; outline: as §2
[16] = system: Pseudomonas aeruginosa; test: Bactericidal activity against Pseudomonas aeruginosa ATCC 9027 assessed as reduction in colony forming unit at 5 ug/ml measured at 4 hrs by time kill assay relative to control; assay type: functional; set-up: scale not given: the % may be the effect or the level left; settings: dose 5 µg/ml; outline: as §2
[17] = system: Pseudomonas aeruginosa; test: Bactericidal activity against Pseudomonas aeruginosa ATCC 9027 assessed as reduction in colony forming unit at 5 ug/ml measured at 6 hrs by time kill assay relative to control; assay type: functional; set-up: scale not given: the % may be the effect or the level left; settings: dose 5 µg/ml; outline: as §2
[18] = system: Pseudomonas aeruginosa; test: Bactericidal activity against Pseudomonas aeruginosa ATCC 9027 assessed as reduction in colony forming unit at 2.5 ug/ml measured at 6 hrs by time kill assay relative to control; assay type: functional; set-up: scale not given: the % may be the effect or the level left; settings: dose 2.5 µg/ml; outline: as §2
[19] = system: Staphylococcus aureus; test: Bactericidal activity against […] Staphylococcus aureus ATCC 25923 assessed as colony forming unit at 5 ug/ml measured at 4 hrs by time kill assay (reference value: 7.8 x 10^6 CFU/ml); assay type: functional; settings: dose 5 µg/ml
Outline: (§3)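 S. aureus overnight culture was adjusted in MHB to ~8 × 10⁵ CFU/mL. Compound was added and the mixture incubated at 37 °C with shaking (580 rpm) for 22 h. Aliquots were plated for colony counts at 2, 4, 6, 8 and 22 h, with a quantification limit of 100 CFU/mL. Runs were done in triplicate.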

[20] = system: Staphylococcus aureus; test: Bactericidal activity against […] Staphylococcus aureus ATCC 25923 assessed as colony forming unit at 2.5 ug/ml measured at 6 hrs by time kill assay (reference value: 1.2 x 10^6 CFU/ml); assay type: functional; settings: dose 2.5 µg/ml; outline: as §3
[21] = system: Staphylococcus aureus; test: Bactericidal activity against […] Staphylococcus aureus ATCC 25923 assessed as colony forming unit at 2.5 ug/ml measured at 22 hrs by time kill assay (reference value: 2.9 x 10^9 CFU/ml); assay type: functional; settings: dose 2.5 µg/ml; outline: as §3
[22] = system: Staphylococcus aureus; test: Bactericidal activity against […] Staphylococcus aureus ATCC 25923 assessed as colony forming unit at 1.25 ug/ml measured at 2 hrs by time kill assay (reference value: 10^6 CFU/ml); assay type: functional; settings: dose 1.25 µg/ml; outline: as §3
[23] = Selectivity index, ratio of CC50 for HEK293T cells assessed as reduction in cell viability measured after 24 hrs by MTT assay to MIC for Staphylococcus aureus ATCC 25923 assessed as bacterial growth inhibition by CLSI protocol based serial microdilution method; assay type: toxicity; settings: human, read-out: Selectivity Index
[24] = Selectivity index, ratio of CC50 for HEK293T cells assessed as reduction in cell viability measured after 24 hrs by MTT assay to MIC for Escherichia coli ATCC 25922 assessed as bacterial growth inhibition by CLSI protocol based serial microdilution method; assay type: toxicity; settings: human, read-out: Selectivity Index
[25] = Selectivity index, ratio of CC50 for HEK293T cells assessed as reduction in cell viability measured after 24 hrs by MTT assay to MIC for Citrobacter freundii ATCC 8090 assessed as bacterial growth inhibition by CLSI protocol based serial microdilution method; assay type: toxicity; settings: human, read-out: Selectivity Index
[26] = system: Influenza A virus; test: Antiviral activity against Influenza A virus (A/Puerto Rico/8/34 (H1N1) infected in MDCK cells assessed as decrease in viral titer preincubated for 1 hr followed by viral infection and cultivated for 48 hrs followed by supernatant transferred to chicken erythrocyte for 1 hr followed by measuring ability to cause positive hemagglutination; assay type: functional, organism-based; settings: A/Puerto Rico/8/1934(H1N1)
Outline: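 MDCK monolayers in MEM were pre-incubated with compound for 1 h at 37 °C, then infected with 10-fold virus dilutions (10⁻¹–10⁻⁶) and held 48 h at 37 °C, 5% CO₂. Supernatant was mixed with an equal volume of 1% chicken erythrocytes, 60 min at room temperature. Titre was taken from the highest dilution giving full agglutination (log₁₀ EID₅₀). Triplicate per concentration.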

[27] = Selectivity index, ratio of CC50 for HEK293T cells assessed as reduction in cell viability measured after 24 hrs by MTT assay to MIC for Salmonella enterica ATCC 14028 assessed as bacterial growth inhibition by CLSI protocol based serial microdilution method; assay type: toxicity; settings: human, read-out: Selectivity Index

For `CCCCCCCCCCCC[N+]12CC[N+](CCC[N+]34CC[N+](CCCCCCCCCCCC)(CC3)CC4)(CC1)CC2`, the MIC [1] was 1.6 µg/mL, the MIC [2] was 1.6 µg/mL and the MBC [3] was 3.1 µg/mL. For the same molecule, the MIC [4] was 100 µg/mL, the MFC [5] was 6.3 µg/mL and the MIC [6] was 3.1 µg/mL. It also gave an MIC [7] of 0.5 µg/mL, an MIC [8] of 0.5 µg/mL and an MIC [9] of 1 µg/mL. For the same molecule, the MBC [10] was 1 µg/mL, the Activity [11] was <100 CFU/ml and the Activity [12] was <100 CFU/ml. The Activity [13] was <100 CFU/ml, the Activity [14] was <100 CFU/ml and the Activity [15] was “>=99.9%”. For the same molecule, the Activity [16] was “>=99.9%”, the Activity [17] was “>=99.9%” and the Activity [18] was “>=99.9%”. The Activity [19] was <100 CFU/ml, the Activity [20] was <100 CFU/ml and the Activity [21] was <100 CFU/ml. For the same molecule, the Activity [22] was <100 CFU/ml, the selectivity ratio at 24 h [23] was 22 and the selectivity ratio at 24 h [24] was 4. For the same molecule, the selectivity ratio at 24 h [25] was 4, the EC50 [26] was 1.9 µg/mL and the selectivity ratio at 24 h [27] was 4.

Work on `CCCCCCCCCCCC[N+]12CC[N+](Cc3ccccc3C[N+]34CC[N+](CCCCCCCCCCCC)(CC3)CC4)(CC1)CC2` yielded an MIC [1] of 0.8 µg/mL, an MIC [2] of 1.6 µg/mL and an MBC [3] of 3.1 µg/mL. For the same molecule, the MIC [4] was 100 µg/mL, the MFC [5] was 6.3 µg/mL and the MIC [6] was 3.1 µg/mL. For the same molecule, the MIC [7] was 0.5 µg/mL, the MIC [8] was 0.5 µg/mL and the MIC [9] was 1 µg/mL. The MBC [10] was 1 µg/mL, the Activity [11] was <100 CFU/ml and the Activity [12] was <100 CFU/ml. The Activity [13] was <100 CFU/ml, the Activity [14] was 100 CFU/ml and the Activity [15] was “>=99.9%”. The Activity [16] was “>=99.9%”, the Activity [17] was “>=99.9%” and the Activity [18] was “>=99.9%”. For the same molecule, the Activity [19] was <100 CFU/ml, the Activity [20] was <100 CFU/ml and the Activity [21] was <100 CFU/ml. The Activity [22] was <670 CFU/ml, the selectivity ratio at 24 h [23] was 7 and the selectivity ratio at 24 h [24] was 3. For the same molecule, the selectivity ratio at 24 h [25] was 3, the EC50 [26] was 1 µg/mL and the selectivity ratio at 24 h [27] was 3.
